This note sets out measurements from ChEMBL document CHEMBL5257094, “Synthesis and analysis of novel catecholic ligands as inhibitors of catechol-O-methyltransferase” (Bioorg Med Chem Lett, 2023).

Series [1] deals with T1, Catechol O-methyltransferase (Homo sapiens) (UniProt P21964).
T1 sequence (whole entry): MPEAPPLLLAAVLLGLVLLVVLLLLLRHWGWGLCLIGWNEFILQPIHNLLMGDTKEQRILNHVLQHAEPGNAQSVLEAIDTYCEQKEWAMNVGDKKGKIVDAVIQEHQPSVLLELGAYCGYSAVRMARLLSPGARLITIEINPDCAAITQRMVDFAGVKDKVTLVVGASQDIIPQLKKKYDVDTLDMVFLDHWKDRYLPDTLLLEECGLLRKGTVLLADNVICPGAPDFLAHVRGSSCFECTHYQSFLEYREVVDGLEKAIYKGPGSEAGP
The experiment in a line: Inhibition of S-COMT (unknown origin) assessed as scopoletin formation by measuring fluorescence using 6,7-dihydroxycoumarin as substrate at 10 uM and measured for 60 mins by fluorescence based microplate reader assay. An outline of the steps:
(§1)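 Soluble COMT (S-COMT) activity was run at 37 °C and pH 7.4. The substrate was aesculetin (6,7-dihydroxycoumarin) at 6 μM, which methylation converts to fluorescent scopoletin. Fluorescence was read over 60 min. Test catechols were added at 10 μM or 100 μM. Each was assayed at least in triplicate, and the signal was normalized to the no-inhibitor aesculetin fluorescence.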

Series [2] in a line: Stability of compound in phosphate buffer at 7.4 assessed as drug degradation incubated for 1 hr by HPLC analysis. Type of series: physicochemical. The note with it: for Stability: buffer, pH 7.4, 1 h; for degraded at 1 h: phosphate buffer, pH 7.4, read-out: Drug degradation. An outline of the steps:
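Compounds were incubated at assay conditions, 37 °C in phosphate buffer at pH 7.4, for 1 hour. Degradation was then assessed by HPLC analysis.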

Series [3] deals with T1, Catechol O-methyltransferase (Homo sapiens). The experiment in a line: Inhibition of S-COMT (unknown origin) assessed as scopoletin formation by measuring fluorescence using 6,7-dihydroxycoumarin as substrate at 100 uM and measured for 60 mins by fluorescence based microplate reader assay. An outline of the steps: as §1
The nature of series [4]: Dissociation constant, pKa of compound pH 3.01 to 12.36 at 0.2 mM by spectroscopic analysis. It is filed as physicochemical. An outline of the steps:
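Five-buffer series in which CHES replaced Borax over pH 8.2–10.8, with KCl buffers added to widen the range. Compound dissolved in each buffer across pH 3.01–12.36 to a final 0.2 mM. Absorbance was read, normalized, and fitted to give the first and, where determinable, second catechol hydroxyl pKa.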

SMILES strings stand for the structures. The source made the active and inactive calls. No cut-off for these calls is given here.

The term inhibition denotes the drop in the measured response relative to a control, in per cent. Take `N#CCCc1ccc(O)c(O)c1`: in series [1], the inhibition entry is “inactive”. Besides, the Stability result in series [2] is reported as “Unstable”. The inhibition entry in series [3] was “Active”.

Usually pKa stands for the negative logarithm of the acid dissociation constant. `N#CCc1cc(O)c(O)cc1[N+](=O)[O-]`: the pKa at 200 µM in series [4] was found to be 6.23. In addition, the inhibition entry in series [1] and in series [3] was “Active” in each case. Moreover, in series [2], the degraded at 1 h was under 5%.

Consider `Oc1cc2c(cc1O)CNCC2`, for which the inhibition entry in series [1] and in series [3] was “inactive” each time. Besides, the Stability result in series [2] was “Unstable”.

On to `N#CCCc1cc(O)c(O)cc1[N+](=O)[O-]`, for which the inhibition entry in series [1] is “inactive”. Also, the Stability result in series [2] is recorded as “Stable”. For the same compound, in series [3], the inhibition result was “Active”.

In series [4], `NCCc1ccc(O)c(O)c1` [DOPAMINE] yielded a pKa at 200 µM of 8.66. The Stability result in series [2] was “Stable”.

In series [4], `N#Cc1ccc(O)c(O)c1` displayed a pKa at 200 µM of 7.45. Moreover, in series [1], the inhibition entry is “inactive”. Besides, the Stability result in series [2] is “Stable”. Also, in series [3], the inhibition entry is “Active”.

In turn, `N#CCc1ccc(O)c(O)c1` showed a pKa at 200 µM in series [4] of 9.6. In addition, the inhibition result in series [1] is “inactive”. Moreover, the Stability entry in series [2] is on record as “Stable”. Besides, in series [3], the inhibition entry was “Active”.

As to `N#Cc1cc(O)c(O)cc1CCN`, in series [1], the inhibition entry is “inactive”. In addition, the Stability entry in series [2] is “Stable”. Besides, the inhibition in series [3] was 30%.

`NCCc1cc(O)c(O)cc1O` [OXIDOPAMINE]: in series [1], the inhibition result was “inactive”. Also, in series [2], the degraded at 1 h is over 40%. Moreover, the inhibition entry in series [3] is “Active”.

With `NCCc1cc(O)c(O)cc1C(=O)O`, the inhibition result in series [1] and in series [3] was “inactive” in each case. Besides, the Stability entry in series [2] is recorded as “Stable”.

Take `NCCc1cc(O)c(O)cc1[N+](=O)[O-]`: the pKa at 200 µM in series [4] worked out at 6.33. Also, the inhibition entry in series [1] was “inactive”. In addition, in series [2], the Stability result is “Stable”. The inhibition in series [3] stood at 50%.

With `NCCc1cc(O)c(O)cc1Br`, the inhibition result in series [1] and in series [3] was “inactive” in each case. Also, the Stability result in series [2] is recorded as “Stable”.
